According to ChEMBL document CHEMBL1123837, “1-Amino-substituted 4-methyl-5H-pyrido[3',4':4,5]pyrrolo[3,2-c]pyridines: a new class of antineoplastic agents” (J Med Chem, 1987):
The source made the active and inactive calls. No cut-off for these calls is given here.

Tests used:
[1] = system: Calf thymus DNA; experiment: Binding affinity for DNA by ethidium bromide displacement assay; type: nucleic-acid assay; settings: Bos taurus
How it was run: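 Competitive ethidium bromide displacement with calf thymus DNA at 10 µg/mL in 20 mM Na phosphate buffer, 0.1 M NaCl, 1 mM EDTA, pH 7.4. The apparent DNA affinity constant is given in 10^6 M^-1 ± standard deviation, from 6 values across two independent experiments.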

[2] = system: Mus musculus; experiment: In vivo antitumor activity was determined against P388 leukemia cells expressed as treated/control at the dose of 20 mg/kg; type: functional
How it was run: (§1)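 Following NCI protocols, 10^6 viable P388 leukemia cells were inoculated ip on day 0 into male or female CDF1 hybrid mice, 10 per test group. Compounds in distilled water were given ip (0.1 mL/10 g body weight) at various doses on days 1–5. T/C = median survival day of treated / median survival day of negative controls × 100.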

[3] = system: Mus musculus; experiment: In vivo antitumor activity was determined against P388 leukemia cells expressed as treated/control at the dose of 10 mg/kg; type: functional; how it was run: as §1
[4] = system: Mus musculus; experiment: In vivo antitumor activity was determined against P388 leukemia cells expressed as treated/control at the dose of 5 mg/kg; type: functional; how it was run: as §1
[5] = system: Mus musculus; experiment: In vivo antitumor activity was determined against P388 leukemia cells expressed as treated/control at the dose of 40 mg/kg; type: functional; how it was run: as §1
[6] = system: Mus musculus; experiment: In vivo antitumor activity was evaluated on L1210 leukemia model and percent of treated/control of tumor cells was determined at 60 mg/kg dosage concentration.; type: functional
How it was run: as §1, with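 “10^5” for “10^6”, “L1210” for “P388”, “dosed” for “given”, “daily” for “at various doses”, “treated mice” for “treated”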

[7] = system: Mus musculus; experiment: In vivo antitumor activity was evaluated on L1210 leukemia model and weight change in tumors was determined at 2.5 mg/kg dosage concentration; type: functional
[8] = system: Mus musculus; experiment: In vivo antitumor activity was evaluated on L1210 leukemia model and number of survivors (animals) was determined at 60 mg/kg dosage concentration; number of survivors given as 1/10; type: functional
How it was run: (§2)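 L1210 leukemia, 10^5 viable cells inoculated ip on day 0 into CDF1 hybrid male or female mice, 10 mice per group. Compounds were given ip in distilled water (0.1 mL/10 g body weight) on days 1-5. Vehicle controls were treated the same way. NCI protocols were followed. T/C = median survival day of treated mice / median survival day of vehicle controls × 100.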

[9] = system: Mus musculus; experiment: In vivo antitumor activity was determined against P388 leukemia cells expressed as number of; type: functional
How it was run: (§3)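 P388 leukemia, 10^6 viable cells inoculated ip on day 0 into CDF1 hybrid male or female mice, 10 mice per group. Compounds were given ip in distilled water (0.1 mL/10 g body weight) at various doses on days 1-5. Vehicle controls were treated the same way. NCI protocols were followed.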

[10] = system: Mus musculus; experiment: In vivo antitumor activity was evaluated on L1210 leukemia model and percent of treated/control of tumor cells was determined at 2.5 mg/kg dosage concentration; type: functional
How it was run: as §1, with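 “10^5” for “10^6”, “L1210” for “P388”, “dosed” for “given”, “daily” for “at various doses”, “treated mice” for “treated”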

[11] = system: Mus musculus; experiment: In vivo antitumor activity was evaluated on L1210 leukemia model and number of survivors (animals) was determined at 15 mg/kg dosage concentration; number of survivors given as 0/10; type: functional; how it was run: as §2
[12] = system: Mus musculus; experiment: In vivo antitumor activity was determined against P388 leukemia cells expressed as treated/control at the dosage of 20 mg/kg; type: functional; how it was run: as §1
[13] = system: Mus musculus; experiment: In vivo antitumor activity was evaluated on L1210 leukemia model and median survival day was determined at 15 mg/kg dosage concentration.; type: functional; how it was run: as §2
[14] = system: Mus musculus; experiment: In vivo antitumor activity was evaluated on L1210 leukemia model and percent of treated/control of tumor cells was determined at 30 mg/kg dosage concentration; type: functional
How it was run: as §1, with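 “10^5” for “10^6”, “L1210” for “P388”, “dosed” for “given”, “daily” for “at various doses”, “treated mice” for “treated”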

[15] = system: Mus musculus; experiment: In vivo antitumor activity was evaluated on L1210 leukemia model and median survival day was determined at 30 mg/kg dosage concentration; type: functional; how it was run: as §2
[16] = system: Mus musculus; experiment: In vivo antitumor activity was evaluated on L1210 leukemia model and weight change in tumors was determined at 80 mg/kg dosage concentration.; type: functional
[17] = system: Mus musculus; experiment: In vivo antitumor activity was determined against P388 leukemia cells expressed as treated/control at the dosage of 40 mg/kg; type: functional; how it was run: as §1
[18] = system: Mus musculus; experiment: In vivo antitumor activity was evaluated on L1210 leukemia model and weight change in tumors was determined at 60 mg/kg dosage concentration.; type: functional
[19] = system: Mus musculus; experiment: In vivo antitumor activity was evaluated on L1210 leukemia model and number of survivors (animals) was determined at 2.5 mg/kg dosage concentration; number of survivors given as 0/10; type: functional; how it was run: as §2
[20] = system: Mus musculus; experiment: In vivo antitumor activity was evaluated on L1210 leukemia model and number of survivors (animals) was determined at 5 mg/kg dosage concentration; number of survivors given as 0/10; type: functional; how it was run: as §2
[21] = system: Mus musculus; experiment: In vivo antitumor activity was evaluated on L1210 leukemia model and median survival day was determined at 5 mg/kg dosage concentration; type: functional; how it was run: as §2
[22] = system: Mus musculus; experiment: In vivo antitumor activity was determined against P388 leukemia cells expressed as treated/control at the dosage of 10 mg/kg; type: functional; how it was run: as §1
[23] = system: Mus musculus; experiment: In vivo antitumor activity was evaluated on L1210 leukemia model and number of survivors (animals) was determined at 30 mg/kg dosage concentration; number of survivors given as 0/10; type: functional; how it was run: as §2
[24] = system: Mus musculus; experiment: In vivo antitumor activity was determined against P388 leukemia cells expressed as treated/control at the dosage of 50 mg/kg; type: functional; how it was run: as §1
[25] = system: Mus musculus; experiment: In vivo antitumor activity was evaluated on L1210 leukemia model and median survival day was determined at 2.5 mg/kg dosage concentration; type: functional; how it was run: as §2
[26] = system: Mus musculus; experiment: In vivo antitumor activity was evaluated on L1210 leukemia model and percent of treated/control of tumor cells was determined at 80 mg/kg dosage concentration.; type: functional
How it was run: as §1, with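 “10^5” for “10^6”, “L1210” for “P388”, “dosed” for “given”, “daily” for “at various doses”, “treated mice” for “treated”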

[27] = system: Mus musculus; experiment: In vivo antitumor activity was evaluated on L1210 leukemia model and percent of treated/control of tumor cells was determined at 5 mg/kg dosage concentration; type: functional
How it was run: as §1, with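 “10^5” for “10^6”, “L1210” for “P388”, “dosed” for “given”, “daily” for “at various doses”, “treated mice” for “treated”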

[28] = system: Mus musculus; experiment: In vivo antitumor activity was evaluated on L1210 leukemia model and weight change in tumors was determined at 30 mg/kg dosage concentration; type: functional
[29] = system: Mus musculus; experiment: In vivo antitumor activity was evaluated on L1210 leukemia model and number of survivors (animals) was determined at 80 mg/kg dosage concentration; number of survivors given as 0/10; type: functional; how it was run: as §2
[30] = system: Mus musculus; experiment: In vivo antitumor activity was evaluated on L1210 leukemia model and weight change in tumors was determined at 5 mg/kg dosage concentration; type: functional
[31] = system: Mus musculus; experiment: In vivo antitumor activity was evaluated on L1210 leukemia model and median survival day was determined at 80 mg/kg dosage concentration.; type: functional; how it was run: as §2
[32] = system: Mus musculus; experiment: In vivo antitumor activity was evaluated on L1210 leukemia model and percent of treated/control of tumor cells was determined at 15 mg/kg dosage concentration.; type: functional
How it was run: as §1, with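 “10^5” for “10^6”, “L1210” for “P388”, “dosed” for “given”, “daily” for “at various doses”, “treated mice” for “treated”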

[33] = system: Mus musculus; experiment: In vivo antitumor activity was evaluated on L1210 leukemia model and median survival day was determined at 60 mg/kg dosage concentration.; type: functional; how it was run: as §2
[34] = system: Mus musculus; experiment: In vivo antitumor activity was evaluated on L1210 leukemia model and weight change in tumors was determined at 15 mg/kg dosage concentration.; type: functional
[35] = system: Mus musculus; experiment: In vivo antitumor activity was determined against P388 leukemia cells expressed as treated/control at the dose of 60 mg/kg; T = toxic at this dose; type: organism-based; design: dose 60 mg/kg; how it was run: as §1
[36] = In vitro cytotoxicity against L1210 cells was determined after 48 hours of incubation; type: cell-based; settings: mouse, read-out: ID50
How it was run: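 Exponentially growing L1210 cells were cultured in RPMI 1640 with 2 mM glutamine, penicillin/streptomycin and 10% fetal calf serum, under 5% CO2 at 37 °C. Drugs dissolved in distilled water were added to cells at 0.8 × 10^5 cells/mL for 48 h, then cells were counted. ID50 was estimated by regression of dose-response data, as the mean of two values from two independent experiments.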

[37] = system: Mus musculus; experiment: In vivo antitumor activity was determined against P388 leukemia cells expressed as treated/control at the dosage of (0.3-40)mg/kg; IA= inactive; type: functional, organism-based; how it was run: as §1
[38] = system: Mus musculus; experiment: In vivo antitumor activity was evaluated on L1210 leukemia model and percent of treated/control of tumor cells was determined at 20 mg/kg dosage concentration; type: functional; how it was run: as §2
[39] = system: Mus musculus; experiment: In vivo antitumor activity was determined against P388 leukemia cells expressed as number of animals survived; type: functional; how it was run: as §3
[40] = system: Mus musculus; experiment: In vivo antitumor activity was evaluated on L1210 leukemia model and weight change in tumors was determined at 20 mg/kg dosage concentration; type: functional
[41] = system: Mus musculus; experiment: In vivo antitumor activity was evaluated on L1210 leukemia model and number of survivors (animals) was determined at 20 mg/kg dosage concentration; type: functional; how it was run: as §2
[42] = system: Mus musculus; experiment: In vivo antitumor activity was evaluated on L1210 leukemia model and median survival day was determined at 20 mg/kg dosage concentration; type: functional; how it was run: as §2

Question: What does the source list for `Cc1cnc(NCCCN(C)C)c2c3cnccc3n(C)c12`?
Answer: K aff [1]: 40000 M⁻¹; T/C [2]: 167; T/C [3]: 150; T/C [4]: 136; T/C [5]: 173

Question: Which T/C [6] does the source give for `CCN(CC)CCCNc1ncc(C)c2c1c1cnccc1n2C` here?
Answer: 196%

Question: And the Weight changes [7]?
Answer: 0.7 g

Question: And the Survivors [8]?
Answer: 1

Question: And the Survivors [9]?
Answer: 3

Question: What about the T/C [10] of the same compound?
Answer: 118%

Question: And the Survivors [11]?
Answer: 0

Question: And the K aff [1]?
Answer: 40000 M⁻¹

Question: What about the T/C [12] of the same compound?
Answer: 164

Question: And the Median survival day [13]?
Answer: 13.75

Question: What about the T/C [14] of the same compound?
Answer: 187.5%

Question: What about the Median survival day [15] of the same compound?
Answer: 17.25

Question: And the Weight changes [16]?
Answer: -2.3 g

Question: What about the T/C [17] of the same compound?
Answer: 172

Question: And the Weight changes [18]?
Answer: -2.3 g

Question: What about the Survivors [19] of the same compound?
Answer: 0

Question: And the Survivors [20]?
Answer: 0

Question: And the Median survival day [21]?
Answer: 12.75

Question: And the T/C [22]?
Answer: 147

Question: What about the Survivors [23] of the same compound?
Answer: 0

Question: What about the T/C [24] of the same compound?
Answer: 207

Question: What about the Median survival day [25] of the same compound?
Answer: 10.9

Question: And the T/C [26]?
Answer: 99%

Question: What about the T/C [27] of the same compound?
Answer: 138%

Question: What about the Weight changes [28] of the same compound?
Answer: 0.2 g

Question: What about the Survivors [29] of the same compound?
Answer: 0

Question: What about the Weight changes [30] of the same compound?
Answer: -0.3 g

Question: What about the Median survival day [31] of the same compound?
Answer: 9.1

Question: And the T/C [32]?
Answer: 149%

Question: What about the Median survival day [33] of the same compound?
Answer: 18

Question: What about the Weight changes [34] of the same compound?
Answer: 0.8 g

Question: With `CCN(CC)CCCNc1ncc(C)c2c1c1cnccc1n2CC` as the compound, how does the T/C [35] read?
Answer: Toxic

Question: And the K aff [1]?
Answer: 17000 M⁻¹

Question: And the CC50 at 48 h [36]?
Answer: 1.4 µM

Question: And the T/C [37]?
Answer: inactive

Question: Which results are given for `O=c1[nH]cc(F)c(=O)[nH]1` [FLUOROURACIL]?
Answer: T/C [38]: 196%; Survivors [39]: 0; Weight changes [40]: 0.1 g; Survivors [41]: 10; Median survival day [42]: 18
